This is a sample that favours compounds with a hit; in the whole collection about 5.9% have one here.
Pf Dd2 inh – inhibitors of Plasmodium falciparum Dd2 growth; P. falciparum Dd2 growth, SYBR Green, 72 h; hits give low values; activity change, % at 10 µM; 2.3% of 94,000 active; in the data active = activity change below about -80%; inconclusive = no clear call, values can overlap the other calls
T cruzi growth-1 – T. cruzi proliferation inhibition; T. cruzi beta-gal in NIH3T3, GalScreen luminescence, 90 h; 5.9% of 77,000 active; AID 624255; inhibition, % at 8.34 µM;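 active = mean inhibition above about 93%, with at least 55% of replicates each passing it, limit read from the data, passing the limit was not always enough; inconclusive = only one of those two conditions holds; inactive = neither condition holds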
IDH1 R132H inh – inhibitors of human IDH1 R132H | 0.18% of 70,000 active | inhibition, % at 10 µM | IDH1 R132H reductase, diaphorase/resazurin fluorescence, 60 min | AID 624101; in the data active = inhibition above about 34%; inconclusive = no clear call, values can overlap the other calls; inactive = below about 11%;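 also: 0% = DMSO and 100% = no enzyme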
KDM4C inh – KDM4C (human) demethylase inhibition. Q9H3R0. GST-KDM4C 2-372, H3K9me3 peptide, LANCE TR-FRET. AID 720574. 0.15% of 96,000 active. inhibition, % at 12.5 µM;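 active = mean replicate inhibition above about 25%, with at least 55% of replicates also reaching it, limit read from the data, passing the limit was not always enough; inconclusive = only one of those two conditions met; inactive = neither condition met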
Target sequence (Q9H3R0 2-372 limits assumed): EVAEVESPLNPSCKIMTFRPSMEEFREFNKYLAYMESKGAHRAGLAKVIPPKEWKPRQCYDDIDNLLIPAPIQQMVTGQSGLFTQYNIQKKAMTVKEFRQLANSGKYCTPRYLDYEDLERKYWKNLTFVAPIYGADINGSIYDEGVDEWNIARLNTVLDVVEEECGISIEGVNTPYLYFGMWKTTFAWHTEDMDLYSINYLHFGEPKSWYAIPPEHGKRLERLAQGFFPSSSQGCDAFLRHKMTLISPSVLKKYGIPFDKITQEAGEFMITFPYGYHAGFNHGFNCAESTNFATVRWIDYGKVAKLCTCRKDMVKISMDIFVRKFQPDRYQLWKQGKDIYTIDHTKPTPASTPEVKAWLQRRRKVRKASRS
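System – N-terminal GST-fused human GASC-1 (KDM4C) fragment, residues 2-372 · Input – enzyme final amount 10 nM · Technique – LANCE TR-FRET, Eu antibody, ULight-streptavidin, EDTA, ex 340 nm, em 618/671 nm · Medium – HEPES buffer, pH 7.5, plus ascorbate · Incubation – enzyme reaction 30 min, then detection 60 min, both room temperature · Reagent – H3K9me3 peptide with Fe(II)/2OG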
T cruzi growth-2 – inhibitors of T. cruzi proliferation. shares compounds with T cruzi growth-1. T. cruzi beta-gal in NIH3T3, GalScreen luminescence, 90 h. inhibition, % at 8.35 µM. 72% of 5,600 active. AID 651739;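 active = mean replicate inhibition above about 95% and at least 55% of replicates individually reaching it, limit read from the data; inconclusive = only one of the two criteria is met; inactive = neither criterion is met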
T cruzi growth-3 – blocks T. cruzi growth in NIH3T3 host cells. T. cruzi beta-gal in NIH3T3, GalScreen luminescence, 90 h. inhibition, % at 2.09 µM. shares compounds with T cruzi growth-1. 21% of 5,600 active;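 active = mean inhibition above about 95%, with at least 55% of replicates also reaching it, limit read from the data; inconclusive = meets just one of the two conditions; inactive = meets neither condition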;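 also: plate controls were neutral control median for no effect and positive control median for full effect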
3T3 cytotox – cytotoxicity in mouse NIH/3T3 fibroblasts; 14% of 5,600 active; shares compounds with T cruzi growth-1; cytotoxicity (signal decrease), % at 8.35 µM; AID 651742; NIH/3T3 viability, CellTiter-Glo ATP luminescence, 90 h;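 active = mean signal decrease across replicates above about 35% based on untreated-well scatter, with enough replicates individually passing, limit read from the data; inconclusive = no rule stated though some were filed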;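 also: 0% = median of neutral control wells and 100% = median of positive control wells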
3T3 cytotox 2 – kills mouse NIH/3T3 fibroblasts; NIH/3T3 viability, CellTiter-Glo ATP luminescence, 90 h; inhibition, % at 24.9 µM; shares compounds with T cruzi growth-1; 56% of 5,600 active;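 active = mean loss of cell viability signal at or above a set limit, and enough replicates individually reaching it; inconclusive = meets only the mean limit or only the replicate share; inactive = meets neither condition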;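 also: 0% = median of neutral control wells and 100% = median of positive control wells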
The depositor's hits bear a star; ? = inconclusive; . = not tested or not shown.

SMILES	Pf Dd2 inh	T cruzi growth-1	IDH1 R132H inh	KDM4C inh	T cruzi growth-2	T cruzi growth-3	3T3 cytotox	3T3 cytotox 2
CN1C(=O)c2cc(NC(=O)c3ccc(C(F)(F)F)cc3)ccc2OC[C@@H]2O[C@H](CC(=O)NC3Cc4ccccc4C3)CC[C@H]21	-53	105*	.	0	113*	46	16	?
O=C(C[C@@H]1CC[C@H]2[C@@H](COC[C@H](O)CN2C(=O)Nc2ccc(Cl)c(Cl)c2)O1)NCc1ccccc1	3	94	.	0	.	.	.	.
COc1ccccc1NC(=O)N1CC[C@H]2[C@@H]1c1cc(-c3ccc(F)cc3)ccc1N(C)[C@H]2CO	-66	101*	.	1	106*	?	9	29*
COc1ccc(S(=O)(=O)N2CCCCN3[C@H](CO)[C@@H](c4ccc(C#CC(C)C)cc4)[C@@H]3C2)cc1	-17	96*	.	0	101*	75	21	20
C[C@@H]1CCCCO[C@@H](CN(C)Cc2ccc(Cl)c(Cl)c2)[C@@H](C)CN([C@H](C)CO)C(=O)c2cc(NC(=O)Nc3ccccc3)ccc2O1	-8	94	.	.	.	.	.	.
CC(C)NC(=O)Nc1cccc2c1O[C@H](CN(C)Cc1ccc(Oc3ccccc3)cc1)[C@@H](C)CN([C@@H](C)CO)C2=O	-64	?	1	-1	100*	83	-15	104*
C[C@@H]1CN([C@@H](C)CO)S(=O)(=O)c2ccc(C#CC3CCCC3)cc2O[C@H]1CN(C)C(=O)Cc1ccccc1	?	.	0	-1	.	.	.	.
COc1ccc(NC(=O)Nc2cccc3c2O[C@H](CN(C)C(=O)Nc2ccc4c(c2)OCO4)[C@@H](C)CN([C@@H](C)CO)C3=O)cc1	-11	32	.	4	.	.	.	.
C[C@@H]1CN([C@H](C)CO)C(=O)c2cc(NS(=O)(=O)c3ccc(F)cc3)ccc2O[C@@H]1CN(C)Cc1ccc(-c2ccccc2)cc1	6	92	-2	-2	.	.	.	.
C[C@H](CO)N1C[C@H](C)[C@H](CN(C)S(=O)(=O)c2ccc(F)cc2)Oc2cc(-c3cccc(F)c3)ccc2S1(=O)=O	-59	124*	-1	0	98*	95	20	54*
CCN(CC)S(=O)(=O)c1ccc(OC)c(NC(=O)c2cccnc2)c1	.	.	-1	.	.	.	.	.
Cc1ccc(NC(=O)Cn2nc(-c3ccc(C)c(S(=O)(=O)N(C)C)c3)c3ccccc3c2=O)cc1	.	.	0	.	.	.	.	.
COc1ccc(S(=O)(=O)Nc2ccc3c(c2)C(=O)N([C@H](C)CO)C[C@@H](C)[C@@H](CN(C)S(=O)(=O)c2cccs2)OCCCC[C@H](C)O3)cc1	-68	100*	-12	0	90	15	-23	-17
C[C@@H]1CN([C@@H](C)CO)C(=O)c2cc(C#Cc3ccccn3)cnc2O[C@H]1CN(C)Cc1ccccc1	-38	128*	0	0	105*	92	1	10
COc1ccc(S(=O)(=O)N(C)CC(=O)Nc2cccc([N+](=O)[O-])c2)cc1Cl	.	.	1	.	.	.	.	.
O=C(CC1CC1)Nc1ccc2c(c1)[C@@H]1C[C@@H](CC(=O)N3CCCCC3)O[C@@H](CO)[C@@H]1O2	9	104*	0	0	0	21	9	11
O=C(NO)c1ccc(C(=O)N/N=C/c2cc(F)ccc2O)cc1	.	.	0	.	.	.	.	.
COc1ccc(/C=N/NC(=O)CCCCCC(=O)NO)cc1O	.	.	-1	.	.	.	.	.
CC(C)(C)[S@](=O)N1Cc2cc(C(=O)N[C@H]3CCN(Cc4ccccc4)C3)nc(-c3cccc(-c4ccncc4)c3)c2[C@@H]1CCO	-78	.	.	-1	.	.	.	.
COc1ccc(S(=O)(=O)N(C)C[C@H]2OCCCC[C@@H](C)Oc3ccc(NS(=O)(=O)c4ccccc4)cc3C(=O)N([C@H](C)CO)C[C@H]2C)cc1	.	115*	.	-1	108*	64	7	-3
COC(=O)c1ccccc1NC(=O)CNC(=O)c1ccc(C(C)(C)C)cc1	.	.	0	.	.	.	.	.
Cc1c(Cl)cccc1NC(=O)c1ccccc1OCC(=O)Nc1ccc2c3c(cccc13)CC2	.	.	1	.	.	.	.	.
COc1ccc(C(C)=O)cc1CSc1nc2cc(C)c(C)cc2[nH]1	.	.	-1	.	.	.	.	.
COc1ccc(C#Cc2ccc3c(c2)[C@@H]2[C@@H](CCN2C(=O)C2CC2)[C@@H](CO)N3)cc1	-48	109*	.	-2	110*	34	20	46*
C[C@@H]1CN([C@H](C)CO)S(=O)(=O)c2ccc(C#CC3CCCC3)cc2O[C@H]1CN(C)C(=O)c1cccc(F)c1	-85*	123*	.	-1	101*	90	5	103*
SMILES	Pf Dd2 inh	T cruzi growth-1	IDH1 R132H inh	KDM4C inh	T cruzi growth-2	T cruzi growth-3	3T3 cytotox	3T3 cytotox 2
C/C=C/c1ccc2c(c1)O[C@@H](CN(C)S(=O)(=O)c1ccccc1OC)[C@@H](C)CN([C@@H](C)CO)S2(=O)=O	-47	67	-2	-1	.	.	.	.
C[C@H](O)C#Cc1ccc([C@H]2[C@H]3CN(C(=O)c4ccncc4)CCCCN3[C@H]2CO)cc1	17	101*	.	1	-4	1	-9	11
COc1ccc(C(=O)CSc2ncn(-c3ccccc3)n2)cc1OC	.	.	0	.	.	.	.	.
CO[C@H]1CN(C)C(=O)c2ccc(NC(=O)C3CCC3)cc2OC[C@@H](C)N(CC2CCCCC2)C[C@@H]1C	-66	?	0	-1	107*	24	-12	103*
COc1ccc(S(=O)(=O)N(C)CC(=O)Nc2cc([N+](=O)[O-])ccc2C)cc1C	.	.	0	.	.	.	.	.
O=C(Cn1ccc([N+](=O)[O-])n1)Nc1ccc(F)c(Cl)c1	.	.	0	.	.	.	.	.
CN(C)C(=O)c1cccc(-c2ccc([C@H]3[C@@H](CO)N4CCCCN(Cc5cccnc5)C[C@@H]34)cc2)c1	-25	101*	.	0	?	88	-10	-15
Clc1cc(Cl)c2nc(Oc3cccc(N4CCOCC4)c3)sc2c1	.	.	0	.	.	.	.	.
Cc1ccc(S(=O)(=O)Nc2ccc3c(c2)C(=O)N([C@H](C)CO)C[C@@H](C)[C@@H](CN(C)S(=O)(=O)c2ccc(F)cc2)OCCCC[C@@H](C)O3)cc1	-67	.	.	0	.	.	.	.
C[C@@H]1CN([C@H](C)CO)C(=O)c2cc(NC(=O)Nc3cccc4ccccc34)ccc2O[C@@H](C)CCCCO[C@@H]1CN(C)Cc1ccc2c(c1)OCO2	-89*	?	1	-3	98*	109*	31	38*
C=CCC/C=N/NC(=O)CCCCCCC(=O)NO	.	.	0	.	.	.	.	.

Screening results as filed in PubChem BioAssay.
